Columns and labels:
[1] = target: T1, Histone deacetylase 11 (Homo sapiens, UniProt Q96DB2); experiment: Inhibition of human full-length recombinant HDAC11 expressed in baculovirus infected Sf9 insect cells using fluorogenic peptide RHKKAc as substrate after 2 hrs
T1 sequence (Q96DB2 whole entry): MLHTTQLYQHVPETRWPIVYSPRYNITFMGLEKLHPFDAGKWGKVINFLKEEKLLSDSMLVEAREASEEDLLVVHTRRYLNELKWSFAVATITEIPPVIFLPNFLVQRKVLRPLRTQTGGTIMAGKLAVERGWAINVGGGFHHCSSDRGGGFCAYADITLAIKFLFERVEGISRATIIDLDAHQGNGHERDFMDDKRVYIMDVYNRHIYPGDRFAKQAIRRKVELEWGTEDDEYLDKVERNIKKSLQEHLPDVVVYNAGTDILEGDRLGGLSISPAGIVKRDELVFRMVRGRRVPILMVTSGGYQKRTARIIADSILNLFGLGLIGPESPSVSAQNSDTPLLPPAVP
Method in brief: (§1)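 Run by an outside contract lab. IC50 was obtained from 10-point dose-response curves using threefold serial dilutions of compound from the top concentration.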

[2] = target: T2, Protein deacetylase HDAC6 (Homo sapiens, UniProt Q9UBN7); experiment: Inhibition of human full-length recombinant HDAC6 expressed in baculovirus infected Sf9 insect cells using fluorogenic peptide RHKKAc as substrate after 2 hrs
T2 sequence (Q9UBN7 whole entry): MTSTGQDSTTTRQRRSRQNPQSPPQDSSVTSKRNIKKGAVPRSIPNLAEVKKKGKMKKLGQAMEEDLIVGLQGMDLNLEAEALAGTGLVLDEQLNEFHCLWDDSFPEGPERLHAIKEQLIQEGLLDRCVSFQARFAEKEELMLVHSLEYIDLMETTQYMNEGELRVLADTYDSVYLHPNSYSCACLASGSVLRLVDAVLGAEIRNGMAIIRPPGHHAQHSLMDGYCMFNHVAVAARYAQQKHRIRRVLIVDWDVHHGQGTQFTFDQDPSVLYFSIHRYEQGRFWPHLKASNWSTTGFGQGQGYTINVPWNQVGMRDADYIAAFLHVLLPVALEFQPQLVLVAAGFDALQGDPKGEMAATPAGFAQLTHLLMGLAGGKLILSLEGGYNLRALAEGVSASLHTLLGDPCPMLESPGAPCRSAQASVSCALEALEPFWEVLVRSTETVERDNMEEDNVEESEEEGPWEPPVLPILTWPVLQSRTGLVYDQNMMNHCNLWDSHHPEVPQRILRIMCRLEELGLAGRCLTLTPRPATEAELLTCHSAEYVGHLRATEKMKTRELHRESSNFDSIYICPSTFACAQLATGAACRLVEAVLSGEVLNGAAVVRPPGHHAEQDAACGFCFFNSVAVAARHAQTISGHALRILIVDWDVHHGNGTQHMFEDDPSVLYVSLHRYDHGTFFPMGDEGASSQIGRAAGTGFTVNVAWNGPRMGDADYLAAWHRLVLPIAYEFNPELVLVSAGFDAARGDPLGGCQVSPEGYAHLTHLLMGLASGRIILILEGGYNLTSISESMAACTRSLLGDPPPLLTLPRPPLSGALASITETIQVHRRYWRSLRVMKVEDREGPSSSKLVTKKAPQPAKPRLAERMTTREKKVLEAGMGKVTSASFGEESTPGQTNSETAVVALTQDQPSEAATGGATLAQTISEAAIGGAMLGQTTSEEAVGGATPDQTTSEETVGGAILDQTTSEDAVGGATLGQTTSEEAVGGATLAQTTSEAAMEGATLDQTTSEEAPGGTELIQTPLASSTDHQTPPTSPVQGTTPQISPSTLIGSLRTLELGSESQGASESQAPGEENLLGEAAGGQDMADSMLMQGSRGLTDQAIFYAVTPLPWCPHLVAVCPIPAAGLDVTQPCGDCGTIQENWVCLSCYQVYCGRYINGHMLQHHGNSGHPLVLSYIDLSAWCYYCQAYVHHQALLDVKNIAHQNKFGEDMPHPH

[3] = target: Histone deacetylase 1 (Homo sapiens, UniProt Q13547); experiment: Inhibition of human full-length recombinant HDAC1 expressed in baculovirus infected Sf9 insect cells using fluorogenic peptide RHKKAc as substrate after 2 hrs; method in brief: as §1
[4] = target: T3, Histone deacetylase 8 (Homo sapiens, UniProt Q9BY41); experiment: Inhibition of human full-length recombinant HDAC8 expressed in baculovirus infected Sf9 insect cells using fluorogenic peptide RHKAcKAc as substrate after 2 hrs
T3 sequence (Q9BY41 whole entry): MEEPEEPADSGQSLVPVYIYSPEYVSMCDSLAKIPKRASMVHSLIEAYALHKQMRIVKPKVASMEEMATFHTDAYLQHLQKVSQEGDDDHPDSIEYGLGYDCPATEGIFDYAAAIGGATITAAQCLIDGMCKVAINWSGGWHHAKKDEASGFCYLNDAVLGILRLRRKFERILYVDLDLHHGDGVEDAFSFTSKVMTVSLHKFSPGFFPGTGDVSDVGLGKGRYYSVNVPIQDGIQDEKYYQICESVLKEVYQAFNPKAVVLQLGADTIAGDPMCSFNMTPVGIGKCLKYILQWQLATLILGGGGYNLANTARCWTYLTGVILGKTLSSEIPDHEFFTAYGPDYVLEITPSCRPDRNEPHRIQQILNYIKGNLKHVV

[5] = target: T2, Protein deacetylase HDAC6; experiment: Inhibition of human full-length recombinant HDAC6 expressed in baculovirus infected Sf9 insect cells using Boc-Lys (Ac)-AMC as substrate preincubated for 10 mins followed by substrate addition and measured after 30 mins by fluorescence assay
[6] = system: A549; experiment: Cytotoxicity against human A549 cells after 72 hrs by MTT assay; assay type: functional, cell-based; conditions: A549, 72 h
Method in brief: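 Human A549 lung cancer cells exposed to serial dilutions of inhibitor at 37 °C for 72 h. Cytotoxicity expressed as IC50.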

[7] = target: T2, Protein deacetylase HDAC6; experiment: Inhibition of human HDAC6 CD2 expressed in Escherichia coli BL21 (RIL) using Boc-Lys (Ac)-AMC as substrate preincubated for 10 mins followed by substrate addition and measured after 30 mins by fluorescence assay
[8] = system: Lewis lung carcinoma cell line; experiment: Induction of apoptosis in mouse LL/2 cells assessed as late apoptotic cells at 10 uM after 24 hrs by Annexin V/propidium iodide staining-based flow cytometric analysis (reference value: 8.7%); assay type: functional
[9] = system: Lewis lung carcinoma cell line; experiment: Cytotoxicity against mouse LL/2 cells after 72 hrs by MTT assay; assay type: functional, cell-based
[10] = system: Lewis lung carcinoma cell line; experiment: Induction of apoptosis in mouse LL/2 cells assessed as viable cells at 10 uM after 24 hrs by Annexin V/propidium iodide staining-based flow cytometric analysis (reference value: 82.3%); assay type: functional; conditions: read-out: Activity
[11] = system: A549; experiment: Induction of apoptosis in human A549 cells assessed as viable cells at 10 uM after 24 hrs by Annexin V/propidium iodide staining-based flow cytometric analysis (reference value: 96.2%); assay type: functional; conditions: A549, 24 h, read-out: Activity
[12] = system: A549; experiment: Induction of apoptosis in human A549 cells assessed as late apoptotic cells at 10 uM after 24 hrs by Annexin V/propidium iodide staining-based flow cytometric analysis (reference value: 1.6%); assay type: functional
[13] = system: Lewis lung carcinoma cell line; experiment: Cytotoxicity against mouse LL/2 cells at 10 uM after 72 hrs by MTT assay relative to control; assay type: functional; conditions: in the assay text read “at 10 nM” for “at 10 uM”
Method in brief: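 Mouse LL/2 cells treated with inhibitor alone or combined with paclitaxel for 3 days. Viability measured by MTT assay relative to untreated control.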

[14] = system: Lewis lung carcinoma cell line; experiment: Induction of apoptosis in mouse LL/2 cells assessed as necrotic cells at 10 uM after 24 hrs by Annexin V/propidium iodide staining-based flow cytometric analysis (reference value: 7.3%); assay type: functional
[15] = system: A549; experiment: Induction of apoptosis in human A549 cells assessed as necrotic cells at 10 uM after 24 hrs by Annexin V/propidium iodide staining-based flow cytometric analysis (reference value: 1.1%); assay type: functional
[16] = system: Lewis lung carcinoma cell line; experiment: Induction of alpha tubulin acetylation in mouse LL/2 cells at 10 uM after 24 hrs by Western blot analysis relative to control; assay type: functional
[17] = system: Lewis lung carcinoma cell line; experiment: Induction of apoptosis in mouse LL/2 cells assessed as early apoptotic cells at 10 uM after 24 hrs by Annexin V/propidium iodide staining-based flow cytometric analysis (reference value: 1.8%); assay type: functional
[18] = system: A549; experiment: Induction of apoptosis in human A549 cells assessed as early apoptotic cells at 10 uM after 24 hrs by Annexin V/propidium iodide staining-based flow cytometric analysis (reference value: 1.2%); assay type: functional
[19] = AUC (0 to 24 hrs) in C57BL/6 mouse plasma at 40 mg/kg, po administered via gavage by LC-MS/MS analysis; assay type: ADME, organism-based; set-up: time < 24 hr, dose 40 mg/kg, route oral; conditions: in vivo
[20] = AUC (0 to 24 hrs) in C57BL/6 mouse kidney at 40 mg/kg, po administered via gavage by LC-MS/MS analysis; assay type: ADME, organism-based; set-up: time < 24 hr, dose 40 mg/kg, route oral; conditions: in vivo
[21] = AUC (0 to 24 hrs) in C57BL/6 mouse liver at 40 mg/kg, po administered via gavage by LC-MS/MS analysis; assay type: ADME, organism-based; set-up: dose 40 mg/kg, time < 24 hr, route oral; conditions: in vivo
[22] = AUC (0 to 24 hrs) in C57BL/6 mouse lung at 40 mg/kg, po administered via gavage by LC-MS/MS analysis; assay type: ADME, organism-based; set-up: time < 24 hr, dose 40 mg/kg, route oral; conditions: in vivo

Histone deacetylase 1, sequence (Q13547 whole entry): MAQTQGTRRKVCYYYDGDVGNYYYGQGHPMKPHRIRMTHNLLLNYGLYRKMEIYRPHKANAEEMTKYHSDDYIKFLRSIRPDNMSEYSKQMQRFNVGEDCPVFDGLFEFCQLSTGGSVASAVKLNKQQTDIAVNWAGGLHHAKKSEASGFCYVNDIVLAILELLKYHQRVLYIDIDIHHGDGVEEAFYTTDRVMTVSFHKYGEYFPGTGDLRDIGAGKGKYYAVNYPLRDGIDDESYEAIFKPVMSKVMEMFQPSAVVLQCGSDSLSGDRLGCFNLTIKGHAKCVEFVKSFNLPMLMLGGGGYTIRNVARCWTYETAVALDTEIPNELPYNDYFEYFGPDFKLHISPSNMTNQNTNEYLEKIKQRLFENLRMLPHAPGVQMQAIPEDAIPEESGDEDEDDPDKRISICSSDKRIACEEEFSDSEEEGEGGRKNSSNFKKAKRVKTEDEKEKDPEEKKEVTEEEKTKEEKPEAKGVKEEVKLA

Row | Compound | IC50 [1] [nM] | IC50 [2] [nM] | IC50 [3] [nM] | IC50 [6] [nM] | also measured
1 | O=C(NO)c1ccc(Cn2c(=O)n(CCc3ccc(F)cc3)c(=O)c3ccccc32)cc1 |  |  |  | 3650 | 
2 | O=C(NO)c1ccc(Cn2c(=O)n(CCc3ccc(O)cc3)c(=O)c3ccccc32)cc1 | 11300 | 5 | 9080 |  | IC50 [4]: 845 nM
3 | O=C(NO)c1ccc(Cn2c(=O)n(CCc3ccccc3)c(=O)c3cc(F)ccc32)cc1 |  |  |  | 12200 | 
4 | O=C(NO)c1ccc(Cn2c(=O)n(CCc3ccccc3)c(=O)c3ccccc32)s1 | 19800 | 20 | 22900 | 13500 | IC50 [4]: 97 nM
5 | COc1ccccc1CCn1c(=O)c2ccccc2n(Cc2ccc(C(=O)NO)cc2)c1=O |  | 12 |  | 11800 | Ki [5]: 2.1 nM; Ki [7]: 2.6 nM
6 | O=C(NO)c1ccc(Cn2c(=O)n(CCc3cccc(C(F)(F)F)c3)c(=O)c3ccccc32)cc1 |  | 24 | 12700 | 6030 | IC50 [4]: 1760 nM
7 | O=C(NO)c1ccc(Cn2c(=O)n(CCc3ccccc3)c(=O)c3ccc(F)cc32)cc1 |  |  |  | 3920 | 
8 | CC(=O)O[C@H]1C(=O)[C@@]2(C)[C@H]([C@H](OC(=O)c3ccccc3)[C@]3(O)C[C@H](OC(=O)[C@H](O)[C@@H](NC(=O)c4ccccc4)c4ccccc4)C(C)=C1C3(C)C)[C@]1(OC(C)=O)CO[C@@H]1C[C@@H]2O [PACLITAXEL] |  |  |  |  | Activity [8]: 15.9%; IC50 [9]: 10 nM; viability at 10 µM [10]: 73.4%; viability at 10 µM [11]: 94.9%; Activity [12]: 1.2%; Activity [13]: 20%; Activity [14]: 6.9%; Activity [15]: 1%; fold change (FC) [16]: 7.28; Activity [17]: 4%; Activity [18]: 2.9%
9 | O=C(CCCCCCNC(=O)c1cnc(N(c2ccccc2)c2ccccc2)nc1)NO [RICOLINOSTAT] |  |  |  | 7700 | AUC [19]: 308 ng·h/g; AUC [20]: 2493 ng·h/g; AUC [21]: 1442 ng·h/g; AUC [22]: 622 ng·h/g
10 | O=C(CCCCCCC(=O)Nc1ccccc1)NO [VORINOSTAT] |  |  |  | 2240 | 

Continued, in another order:

Row | IC50 [1] [nM] | IC50 [2] [nM] | IC50 [3] [nM] | Compound | IC50 [6] [nM] | also measured
11 | 13800 | 20 | 7370 | COc1ccc(CCn2c(=O)c3ccccc3n(Cc3ccc(C(=O)NO)cc3)c2=O)cc1 |  | IC50 [4]: 1150 nM
12 |  | 29 |  | O=C(NO)c1ccc(Cn2c(=O)n(CCc3ccccc3)c(=O)c3cccnc32)cc1 | 2840 | Ki [5]: 3.89 nM; Ki [7]: 4.5 nM
13 |  | 32 |  | O=C(NO)c1ccc(Cn2c(=O)n(CCc3ccccc3)c(=O)c3ccc(O)cc32)cc1 |  | 
14 | > 10000 |  | > 10000 | O=C(NO)c1cc(Cn2c(=O)n(CCc3ccccc3)c(=O)c3ccccc32)cs1 |  | 
15 | > 10000 | 4630 | > 10000 | O=C(NO)c1cccc(Cn2c(=O)n(CCc3ccccc3)c(=O)c3ccccc32)c1 |  | 
16 |  | 22 |  | O=C(NO)c1ccc(Cn2c(=O)n(CCc3ccccc3)c(=O)c3ccc(Cl)cc32)cc1 |  | 

— ChEMBL document CHEMBL4330076, “Quinazolin-2,4-dione-Based Hydroxamic Acids as Selective Histone Deacetylase-6 Inhibitors for Treatment of Non-Small Cell Lung Cancer” (J Med Chem, 2019)
